We go through nine compounds from ChEMBL document CHEMBL4732224, “Structure activity refinement of phenylsulfonyl piperazines as antimalarials that block erythrocytic invasion” (Eur J Med Chem, 2021).

SMILES strings stand for the structures. pEC50: −log10 of the molar value. Converted amounts (≈) assume the structure as drawn. The source made the active and inactive calls. The rule behind the calls is not given here. Bounds are passed on as bounds.

In data set [1] the test system is HepG2. The experiment in a line: Cytotoxicity against human HePG2 cells assessed as growth inhibition after 48 hrs by Cell Titer-Glo assay. As to conditions: HepG2, 48 h. The data set is classed as cell-based.
The subject of data set [2] is Plasmodium falciparum. As to the kind of experiment: Antimalarial activity against Plasmodium falciparum 3D7 incubated for 72 hrs by LDH assay. Type of data set: functional, organism-based. As to conditions: 3D7, 72 h. The method in brief:
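Asexual blood-stage P. falciparum 3D7 parasites were cultured with compound for 72 h, and viability was read by lactate dehydrogenase (LDH) activity.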

A short description of data set [3]: Solubility of compound in PBS at pH 6.5 by nephelometric analysis. Type of data set: physicochemical.
Data set [4] relates to Plasmodium falciparum. As to the kind of experiment: Antimalarial activity against Plasmodium falciparum NF54 late stage ([…]) expressing Pfs16-LUC-GFP assessed as growth inhibition by high content imaging assay. Type of data set: functional, organism-based.
The test system of data set [5] is Plasmodium falciparum. As to the kind of experiment: Antimalarial activity against Plasmodium falciparum NF54 late stage ([…]) expressing Pfs16-LUC-GFP assessed as growth inhibition at 20 uM by high content imaging assay relative to control. Particulars: read-out: GI. Type of data set: functional.
The test system of data set [6] is Plasmodium falciparum. As to the kind of experiment: Antimalarial activity against asexual blood stage of chloroquine-resistant Plasmodium falciparum 7G8 assessed as reduction in cell viability after 72 hrs by EtBr staining based flow cytometric analysis. The data set is classed as functional, organism-based. Particulars: 7G8, 72 h.
The test system of data set [7] is Plasmodium falciparum. As to the kind of experiment: Antimalarial activity against asexual blood stage of Plasmodium falciparum 3D7 assessed as reduction in cell viability after 72 hrs by EtBr staining based flow cytometric analysis. The data set is classed as functional, organism-based. Particulars: 3D7, 72 h.
For data set [8], the system named is Plasmodium falciparum. As to the kind of experiment: Antimalarial activity against schizonts stage of Plasmodium falciparum D10 expressing GFP infected in human RBC assessed as reduction in merozoites invade to RBC at 4 times of EC90 concentration after 6 hrs by flow cytometric analysis. Type of data set: functional, organism-based.
Data set [9] relates to Plasmodium falciparum. The experiment in a line: Antimalarial activity against schizonts stage of Plasmodium falciparum D10 expressing GFP infected in human RBC assessed as reduction in ring stage formation at 4 times of EC90 concentration after 6 hrs by flow cytometric analysis. The data set is classed as functional, organism-based.
Data set [10] has as its system Plasmodium falciparum. The experiment in a line: Antimalarial activity against asexual blood stage of Mefloquine-resistant Plasmodium falciparum W2mef assessed as reduction in cell viability after 72 hrs by EtBr staining based flow cytometric analysis. The data set is classed as functional, organism-based.
Data set [11] has as its system Plasmodium falciparum. The experiment in a line: Antimalarial activity against Plasmodium falciparum NF54 early stage (1 to 3) expressing Pfs16-LUC-GFP assessed as growth inhibition by high content imaging assay. Type of data set: functional, organism-based.
The subject of data set [12] is Plasmodium falciparum. As to the kind of experiment: Antimalarial activity against asexual blood stage of artemisinin-resistant Plasmodium falciparum Cam3.12539T cambodian isolate assessed as reduction in cell viability after 72 hrs by EtBr staining based flow cytometric analysis. The data set is classed as functional, organism-based. As to conditions: Cam3.12539T cambodian isolat.

In data set [13] the test system is Plasmodium falciparum. The experiment in a line: Antimalarial activity against Plasmodium falciparum NF54 early stage (1 to 3) expressing Pfs16-LUC-GFP assessed as growth inhibition at 20 uM by high content imaging assay relative to control. The data set is classed as functional. Particulars: read-out: GI.
Data set [14] has as its system Plasmodium falciparum. The experiment in a line: Antimalarial activity against schizonts stage of Plasmodium falciparum D10 expressing PEXEL-Nluc infected in human RBC assessed as reduction in invasion at 5 times of EC90 concentration preincubated for 30 mins followed by compound wash out and measured after 24 hrs by luminometric method. Type of data set: functional, organism-based.

Data set [15] has as its system Plasmodium knowlesi. The experiment in a line: Antimalarial activity against asexual blood stage of Plasmodium knowlesi YHI assessed as reduction in cell viability after 48 hrs by EtBr staining based flow cytometric analysis. Type of data set: functional, organism-based.
Data set [16] concerns Plasmodium falciparum. As to the kind of experiment: Antimalarial activity against asexual blood stage of chloroquine-resistant Plasmodium falciparum Dd2 assessed as reduction in cell viability after 72 hrs by EtBr staining based flow cytometric analysis. Type of data set: functional, organism-based. Particulars: Dd2, 72 h.
The nature of data set [17]: Intrinsic clearance in mouse liver microsomes at 1 uM in presence of NADPH measured up to 60 mins by LC-MS analysis. Type of data set: ADME, Microsome. As to conditions: read-out: CLH.

With `C[C@@H](C(=O)N1CCCC1)N1CCN(S(=O)(=O)c2ccc(C(C)(C)C)cc2)CC1`, the values for the pEC50 in data set [1] and in data set [2] were < 4.40 and 6.52, respectively. The same compound returned a kinetic solubility in data set [3] of 25 µM (≈ 10.2 µg/mL).

As to `C[C@@H](C(=O)N1CC2CC2C1)N1CCN(S(=O)(=O)c2ccc(C(C)(C)C)cc2)CC1` (stereo partly specified), the pEC50 in [4] is < 5.00; in [6], 7.10; in data set [7], 7.52; in data set [1] it was < 4.40; in data set [2] it was 6.89; in [10] it was 7.22. Moreover, the negative-log EC50 (pEC50) in data set [11] is < 5.00; in data set [12], 7.22; in [15], 6.85; in data set [16] it was 7.15. Besides, the inhibition of growth at 20 µM in [5] stood at 36%; in [13] it was 44%. Also, the outcome in data set [8], in data set [9] and in data set [14] was Active.

In the case of `CCN(CC)CCCC(C)Nc1ccnc2cc(Cl)ccc12` (stereo unspecified) [CHLOROQUINE], the pEC50 is < 5.00 in [4]; 6.49 in data set [6]; 8.40 in [7]; 4.68 in data set [2]; 6.60 in data set [10]; 7.01 in data set [11]. In addition, the negative logarithm of the EC50 (pEC50) was 6.25 in data set [12], 8.00 in data set [15] and 6.24 in data set [16]. In data set [5], the inhibition of growth at 20 µM was determined as 99%.

For the compound `CC(C(=O)N1CCCC1)N1[C@@H]2CC[C@H]1CN(S(=O)(=O)c1ccc(C(C)(C)C)cc1)C2` (stereo partly specified), in [17], the microsomal CLint at 1 µM amounted to 473 µL/min/mg. For the same compound, the negative logarithm of the EC50 (pEC50) in data set [1] is < 4.40; in data set [2] it was 6.04.

For the compound `C[C@@H](C(=O)N1CCCC1)N1CCN(S(=O)(=O)c2ccc([Si](C)(C)C)cc2)CC1`, the microsomal CLint at 1 µM in [17] is > 866 µL/min/mg. Moreover, the values for the pEC50 in data set [1] and in data set [2] were < 4.40 and 6.31, respectively.

For the compound `CC(C(=O)N1CCCC1)C1CCN(S(=O)(=O)c2ccc(C(C)(C)C)cc2)CC1` (stereo unspecified), the microsomal CLint at 1 µM in [17] was found to be 532 µL/min/mg. In addition, the figures for the negative logarithm of the EC50 (pEC50) in data set [1] and in data set [2] were < 4.40 and < 5.00, respectively.

For `C[C@@H](C(=O)N1CCC(F)(F)CC1)N1CCN(S(=O)(=O)c2ccc(C(C)(C)C)cc2)CC1`, the pEC50 in data set [4] is < 5.00; in data set [6], 6.96; in [7] it was 7.30; in data set [1] it was < 4.40; in data set [2], 6.70; in [10] it was 7.05. For the same compound, the pEC50 in data set [11] is < 5.00; in data set [12], 7.10; in data set [15], 6.59; in data set [16], 6.96. Further, the results for the inhibition of growth at 20 µM in data set [5] and in data set [13] were 47% and 59%, respectively. Also, the outcome in data set [8], in data set [9] and in data set [14] was Active.

On to `C[C@@H](C(=O)N1CCc2ccccc2C1(C)C)N1CCN(S(=O)(=O)c2ccc(C(C)(C)C)cc2)CC1`, for which the pEC50 in data set [4] is < 5.00; in data set [6], 7.52; in data set [7], 8.00; in data set [1] it was 4.59; in [2], 6.96; in data set [10] it was 7.40. Moreover, the pEC50 in data set [11] is < 5.00; in [12], 7.70; in [15] it was 7.05; in data set [16], 7.22. Further, the inhibition of growth at 20 µM in [5] came to 59%; in data set [13], 79%. Besides, the outcome in [8], in [9] and in data set [14] was Active.

Consider `CC(C(=O)N1CCc2ccccc2C1(C)C)N1CCN(S(=O)(=O)c2ccc(C(C)(C)C)cc2)CC1` (stereo unspecified), for which the microsomal CLint at 1 µM in data set [17] is > 866 µL/min/mg. Moreover, the negative-log EC50 (pEC50) in [1] was 4.51; in data set [2], 6.74. Moreover, the solubility (kinetic) in data set [3] was < 1.6 µM.
